Data reported in publication PMC2782447 (Apoptosis : an international journal on programmed cell …, 2008).
The star is where a group is joined. pNA = O=[N+]([O-])c1ccc(N*)cc1

How the values were obtained:
[1] = target: T1, caspase-3 (Homo sapiens, UniProt P42574); assay: Crystal structure of caspase-3/LDESD; assay type: binding; details: crystal structure caspase-3/LDESD, 1.61 Å, PDB 3EDQ
T1 sequence (P42574 29-175 limits assumed): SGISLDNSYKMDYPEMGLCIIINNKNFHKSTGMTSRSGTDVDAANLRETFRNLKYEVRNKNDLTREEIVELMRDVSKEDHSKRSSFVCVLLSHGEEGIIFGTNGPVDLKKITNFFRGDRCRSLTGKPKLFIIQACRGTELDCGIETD
T1 sequence (P42574 176-277 limits assumed): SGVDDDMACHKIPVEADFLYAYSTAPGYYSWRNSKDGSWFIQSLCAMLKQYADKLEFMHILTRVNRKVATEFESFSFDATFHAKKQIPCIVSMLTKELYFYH

[2] = target: T2, caspase-7 (Homo sapiens, UniProt P55210); assay: Crystal structure of caspase-7/LDESD; assay type: binding; details: crystal structure caspase-7/LDESD, 2.45 Å, PDB 3EDR
T2 sequence (P55210 24-198 limits assumed): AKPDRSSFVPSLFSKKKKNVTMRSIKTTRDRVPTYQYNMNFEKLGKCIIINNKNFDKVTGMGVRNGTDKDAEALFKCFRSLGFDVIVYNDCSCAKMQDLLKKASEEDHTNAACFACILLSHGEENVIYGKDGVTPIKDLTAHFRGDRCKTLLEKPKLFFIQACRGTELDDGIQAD
T2 sequence (P55210 207-303 limits assumed): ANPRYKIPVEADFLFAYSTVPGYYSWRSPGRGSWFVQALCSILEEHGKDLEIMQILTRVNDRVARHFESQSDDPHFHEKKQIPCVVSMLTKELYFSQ

[3] = target: T1, caspase-3; assay: Colorimetric substrate hydrolysis by caspase-3; assay type: biochemical; details: for Relative kcat/Km (relative activity): relative to DEVD = 100%, caspase-3, pH 7.5
[4] = target: T3, caspase-6 (Homo sapiens, UniProt P55212); assay: Colorimetric substrate hydrolysis by caspase-6; assay type: biochemical; details: for kcat/Km: 50 mM HEPES, pH 7.25, 100 mM NaCl, 10% sucrose, 0.1% CHAPS, 405 nm, triplicate; for Relative kcat/Km (relative activity): relative to DEVD = 100%
T3 sequence (P55212 25-179 limits assumed): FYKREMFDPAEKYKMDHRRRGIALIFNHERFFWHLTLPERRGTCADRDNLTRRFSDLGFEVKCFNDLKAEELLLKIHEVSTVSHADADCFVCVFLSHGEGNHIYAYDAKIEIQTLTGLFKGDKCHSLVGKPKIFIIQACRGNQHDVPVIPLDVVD
T3 sequence (P55212 194-293 limits assumed): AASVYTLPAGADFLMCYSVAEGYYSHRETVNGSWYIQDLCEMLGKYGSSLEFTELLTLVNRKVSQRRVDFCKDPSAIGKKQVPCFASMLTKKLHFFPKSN
Method in brief: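 It was purified by Ni-NTA and S-100 gel filtration and self-processed into active subunits. Assays used 50 mM HEPES pH 7.25, 100 mM NaCl, 10% sucrose, 0.1% CHAPS, with pNA substrates at varied concentrations, A405, in triplicate.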

[5] = target: T2, caspase-7; assay: Colorimetric substrate hydrolysis by caspase-7; assay type: biochemical; details: relative to DEVD = 100%; caspase-7, pH 7.5
[6] = target: caspase-8 (Homo sapiens, UniProt Q14790); assay: Colorimetric substrate hydrolysis by caspase-8; assay type: biochemical; details: relative to DEVD = 100%; caspase-8, pH 7.5
caspase-8, sequence (Q14790 217-374 limits assumed): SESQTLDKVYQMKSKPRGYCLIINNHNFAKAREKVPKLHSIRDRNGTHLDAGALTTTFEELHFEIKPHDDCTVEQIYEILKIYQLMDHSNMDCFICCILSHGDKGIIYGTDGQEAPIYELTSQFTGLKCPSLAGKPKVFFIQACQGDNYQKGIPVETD
caspase-8, sequence (Q14790 385-479 limits assumed): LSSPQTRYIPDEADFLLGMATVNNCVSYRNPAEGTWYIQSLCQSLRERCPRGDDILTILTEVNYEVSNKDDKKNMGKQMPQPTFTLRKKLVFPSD

| Substance | covalent binding mode (active site cysteine with aldehyde) [1] | covalent binding mode (active site cysteine with aldehyde) [2] | increased hydrolysis relative to DEVD ([3]; caspase-3, increase over DEVD) [%] | Relative kcat/Km (relative activity) [3] [%] | kcat/Km [4] [min^−1μM^−1] | Relative kcat/Km (relative activity) ([4]; caspase-6, pH 7.25) [%] | Relative kcat/Km (relative activity) [5] [%] | Relative kcat/Km (relative activity) [6] [%] | activity of QDEVD compared with DEVD, in words ([3]; caspase-3) | substrate preference, in words ([4]; caspase-6, polar P5) | kcat/Km fold higher than DEVD ([4]; LEHD versus DEVD, caspase-6, pH 7.25) [fold] |
| --- | --- | --- | --- | --- | --- | --- | --- | --- | --- | --- | --- |
| Ac-LDESD-aldehyde | forms a hemithioacetal bond with the aldehyde group of the inhibitor | forms a hemithioacetal bond with the aldehyde group of the inhibitor |  |  |  |  |  |  |  |  |  |
| Ac-LDEVD-pNA |  |  | 50 | 146 | 0.068±0.01 | 118 | 56 | 20 |  |  |  |
| Ac-QDEVD-pNA |  |  |  | 85 | 0.086±0.01 | 148 | 67 | 18 | the activity was similar for the tetrapeptide DEVD and the pentapeptide QDEVD | preference for polar P5 in QDEVD |  |
| LEHD |  |  |  |  | 0.19 |  |  |  |  |  | 3 |
